Measurements pooled from the literature.
Protocols differ between the studies behind these lines.
Target: Myosin light chain kinase, smooth muscle (MYLK, Homo sapiens, UniProt Q15746)

SMILES	assay	conditions	remaining binding [%]
N[C@@H]1CCN(c2nccc(-c3cnn4ncccc34)n2)C1	binding	1 µM	100
O=C(O)[C@@H]1[C@@H](Cn2nnc3ccccc3c2=O)CC[C@H]1C(=O)c1ccc(OCCC2CCOCC2)cc1	cell-free assay, competition with immobilised ligand	1 µM	100
C[C@@H](c1ccc(-n2cnc3c(N)ncnc32)cc1)N1CCc2nn(C)c(Cc3ccccc3)c2C1=O	binding, competition with immobilised ligand	0.1 µM	94
COc1ncc2cc3ccccc3nc2c1C#N	binding, competition with immobilised ligand	5 µM	92
CC1CCCN1c1nccc(-c2cnn3ncccc23)n1 (stereo not drawn)	binding	1 µM	97
COc1cnc(Nc2cccc(S(N)(=O)=O)c2)nc1N1CCN(c2ccccc2)C(=O)C1	binding, competition with immobilised ligand	1 µM	97
CN(C)c1nccc(-c2cnn3ncccc23)n1	binding	1 µM	63
CC(=O)c1c(NS(C)(=O)=O)c2cc(-c3ccc(Cl)cc3)c(-c3ccc(Cl)cc3Cl)nc2n(C)c1=O	cell-free assay, competition with immobilised ligand	1 µM	93
O=C(NCCCN1CCOCC1)c1ccc(Nc2ncc(Cl)c(-c3ccc(Cl)s3)n2)cc1	binding, competition with immobilised ligand	1 µM	89
F[C@@H]1CCN(c2nccc(-c3cnn4ncccc34)n2)C1	binding	1 µM	72
FC(F)(F)c1ccc2c(c1)nc(-c1cccnc1)n2C1CC1	cell-free assay, competition with immobilised ligand	1 µM	100
COc1cnc(Nc2cccc(S(N)(=O)=O)c2)nc1N1CCN(c2ccccc2)CC1	binding, competition with immobilised ligand	1 µM	70
O=C(Nc1c[nH]nc1C(=O)NC1CCNCC1)c1cc(F)cc(F)c1	binding, competition with immobilised ligand	1 µM	100
Cc1cnc(Nc2ccc(C(=O)N3CCC(N4CCCC4)CC3)cc2)nc1-c1cc2ccccc2s1	binding, competition with immobilised ligand	1 µM	15
CCCCN(CCCC)C(=O)CN1C[C@H](c2cc(OC)c3c(c2)OCO3)[C@@H](C(=O)O)[C@@H]1CC(C)(C)CCC	cell-free assay, competition with immobilised ligand	1 µM	100
CN(C)c1nccc(-c2cnc3ncccn23)n1	binding	1 µM	94
COc1cccc(CNC(=O)c2nc3scc(COCc4ccc(C(=O)O)cc4)c3c(=O)[nH]2)c1	cell-free assay, competition with immobilised ligand	1 µM	100
O=C(c1ccc(Nc2ncc(Cl)c(-c3cc4ccccc4s3)n2)cc1)N1CCC(N2CCCC2)CC1	binding, competition with immobilised ligand	1 µM	54
C[C@@]1(Cc2ccc(C#N)cc2)C(=O)N(c2cc(Cl)cc(Cl)c2)c2ncc(C(=O)NC3(c4nc(C5CCC5)no4)CC3)n21	cell-free assay, competition with immobilised ligand	1 µM	100
CN(CCCC(F)(F)F)c1nccc(-c2cnn3ncccc23)n1	binding	1 µM	100
Nc1ncc2c(n1)-c1c([nH]c3ccc(C#CC4CC4)cc13)CCCC2	binding, competition with immobilised ligand	1 µM	92
